Key:
[1] = target: 5-hydroxytryptamine receptor 7 (Homo sapiens, UniProt P34969); test: Displacement of [3H]CT from human 5-HT7 receptor expressed in CHO cells by scintillation spectrometry; assay type: cell-based
Summary of the method: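 Cloned human 5-HT7 receptor from CHO cells, run under the supplier's recommended conditions with [3H]CT. Nonspecific binding with 25 μM clozapine. Ended by GF/C filtration, then scintillation counting. Ki taken from two nine-concentration displacement curves run in triplicate, single-site fit.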

[2] = target: Adrenergic receptor alpha-1 (Rattus norvegicus) (UniProt P15823+P23944+P43140); test: Displacement of [3H]prazosin from alpha1-adrenergic receptor in rat frontal cortex membrane at 10^-7 M after 45 mins by scintillation spectrometry; assay type: cell membranes
Sequence of Adrenergic receptor alpha-1 (Rattus norvegicus) (P15823 whole entry, looked up): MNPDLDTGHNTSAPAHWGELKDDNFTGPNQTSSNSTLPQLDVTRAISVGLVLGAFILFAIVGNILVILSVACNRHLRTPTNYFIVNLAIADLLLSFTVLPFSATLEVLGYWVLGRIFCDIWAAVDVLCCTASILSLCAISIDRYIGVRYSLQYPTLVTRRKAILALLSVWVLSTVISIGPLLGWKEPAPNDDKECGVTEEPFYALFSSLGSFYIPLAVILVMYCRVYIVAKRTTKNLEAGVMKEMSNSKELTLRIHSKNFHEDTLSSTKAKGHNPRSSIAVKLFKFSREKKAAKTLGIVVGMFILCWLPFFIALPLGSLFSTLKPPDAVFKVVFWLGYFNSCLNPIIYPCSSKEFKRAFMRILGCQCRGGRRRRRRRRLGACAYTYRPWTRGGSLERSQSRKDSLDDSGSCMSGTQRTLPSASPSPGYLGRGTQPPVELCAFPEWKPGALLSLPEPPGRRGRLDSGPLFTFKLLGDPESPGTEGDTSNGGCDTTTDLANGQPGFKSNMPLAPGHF
Sequence of Adrenergic receptor alpha-1 (Rattus norvegicus) (P23944 whole entry, looked up): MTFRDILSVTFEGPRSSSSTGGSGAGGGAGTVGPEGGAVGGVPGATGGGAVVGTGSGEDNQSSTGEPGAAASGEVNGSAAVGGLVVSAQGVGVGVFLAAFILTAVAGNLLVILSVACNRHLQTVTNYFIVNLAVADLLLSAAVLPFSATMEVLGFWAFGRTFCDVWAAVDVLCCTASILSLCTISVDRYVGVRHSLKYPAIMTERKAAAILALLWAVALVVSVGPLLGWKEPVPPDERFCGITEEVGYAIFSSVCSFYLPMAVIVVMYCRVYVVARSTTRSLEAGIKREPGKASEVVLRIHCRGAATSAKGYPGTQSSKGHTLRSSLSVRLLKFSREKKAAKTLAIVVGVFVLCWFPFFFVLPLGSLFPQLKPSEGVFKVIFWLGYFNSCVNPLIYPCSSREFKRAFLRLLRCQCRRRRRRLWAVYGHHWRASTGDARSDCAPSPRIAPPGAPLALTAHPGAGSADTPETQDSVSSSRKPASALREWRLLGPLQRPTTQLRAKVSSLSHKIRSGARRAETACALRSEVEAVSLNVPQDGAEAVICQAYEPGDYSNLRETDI
Sequence of Adrenergic receptor alpha-1 (Rattus norvegicus) (P43140 whole entry, looked up): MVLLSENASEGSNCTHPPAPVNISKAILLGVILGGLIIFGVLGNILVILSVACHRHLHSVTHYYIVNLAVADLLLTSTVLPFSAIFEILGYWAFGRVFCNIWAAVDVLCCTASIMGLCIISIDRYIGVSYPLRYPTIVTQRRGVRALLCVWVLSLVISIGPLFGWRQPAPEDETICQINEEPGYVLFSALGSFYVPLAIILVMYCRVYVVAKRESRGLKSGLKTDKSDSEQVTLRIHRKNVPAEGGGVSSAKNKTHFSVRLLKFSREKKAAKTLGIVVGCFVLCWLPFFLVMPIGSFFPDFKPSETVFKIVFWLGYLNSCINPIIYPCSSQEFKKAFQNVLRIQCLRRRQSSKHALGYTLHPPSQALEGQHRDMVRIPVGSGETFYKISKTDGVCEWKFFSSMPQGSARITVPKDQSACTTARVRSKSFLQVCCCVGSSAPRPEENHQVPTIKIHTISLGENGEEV
Summary of the method: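 Rat frontal cortex membranes (tissue frozen on dry ice, homogenized in 50 mM Tris-HCl pH 7.7, washed by repeated 40 000 g spins at 4 °C) incubated with 0.6 nM [3H]prazosin, 45 min at 25 °C, triplicates; nonspecific binding with 10 μM prazosin. Filtration over GF/B filters presoaked in 0.05% polyethylenimine, scintillation counting; single test concentration 10^-7 M.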

[3] = target: T1, 5-hydroxytryptamine receptor 1A (Rattus norvegicus, UniProt P19327); test: Displacement of [3H]8-OH-DPAT from 5-HT1A receptor in rat frontal cortex membrane after 45 mins by scintillation counting; assay type: cell membranes
T1 sequence (P19327 whole entry): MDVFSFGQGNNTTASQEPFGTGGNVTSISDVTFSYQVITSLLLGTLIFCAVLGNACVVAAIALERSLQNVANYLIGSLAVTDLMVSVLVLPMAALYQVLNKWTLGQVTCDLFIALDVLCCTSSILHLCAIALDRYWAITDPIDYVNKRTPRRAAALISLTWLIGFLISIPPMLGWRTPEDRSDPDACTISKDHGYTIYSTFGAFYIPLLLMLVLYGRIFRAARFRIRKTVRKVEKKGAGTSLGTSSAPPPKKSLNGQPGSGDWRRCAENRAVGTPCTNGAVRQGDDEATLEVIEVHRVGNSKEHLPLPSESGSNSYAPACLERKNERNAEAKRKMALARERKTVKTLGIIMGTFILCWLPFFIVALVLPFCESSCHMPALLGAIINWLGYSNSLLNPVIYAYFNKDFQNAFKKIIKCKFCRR
Summary of the method: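 Membranes from adult rat frontal cortex, prepared in 50 mM Tris-HCl pH 7.7 with washes and a 37 °C preincubation. Incubation buffer: 6.66 mM CaCl2, 16.66 μM pargyline, 0.166% ascorbic acid. Ligand 1.5 nM [3H]8-OH-DPAT; 10 μM 5-HT defines nonspecific binding. 45 min at 25 °C, GF/B filtration, scintillation counting. Triplicates; Ki from two nine-point curves, single-site fit.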

Sequence of 5-hydroxytryptamine receptor 7 (P34969 whole entry): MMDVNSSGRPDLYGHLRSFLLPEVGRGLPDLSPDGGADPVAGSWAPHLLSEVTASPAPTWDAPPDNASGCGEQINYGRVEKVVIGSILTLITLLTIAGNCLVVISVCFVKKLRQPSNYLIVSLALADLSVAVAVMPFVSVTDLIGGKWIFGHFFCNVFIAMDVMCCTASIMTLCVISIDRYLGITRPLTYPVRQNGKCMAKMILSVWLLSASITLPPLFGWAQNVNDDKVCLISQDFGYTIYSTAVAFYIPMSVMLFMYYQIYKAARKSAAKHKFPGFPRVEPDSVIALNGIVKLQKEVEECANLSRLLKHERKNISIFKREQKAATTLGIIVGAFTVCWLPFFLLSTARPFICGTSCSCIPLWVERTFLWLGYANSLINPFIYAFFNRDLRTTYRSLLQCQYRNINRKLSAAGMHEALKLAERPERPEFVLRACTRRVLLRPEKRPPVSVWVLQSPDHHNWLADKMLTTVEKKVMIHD

## O=C1Nc2ccc(F)cc2C1CCCCN1CC=C(c2cccc(C(F)(F)F)c2)CC1 (stereo not drawn)
[1]
  Ki: 40 nM
[2]
  inhibition: 11%
[3]
  Ki: 55 nM
